The results in this text go back to ChEMBL document CHEMBL3861950, “Design, synthesis and evaluation of novel 19F magnetic resonance sensitive protein tyrosine phosphatase inhibitors” (Medchemcomm, 2016).

What is called IC50 is the point on the concentration scale where inhibition reaches its midpoint.

Assay [1] concerns the target T1, Receptor-type tyrosine-protein phosphatase C (Homo sapiens, UniProt P08575).
T1 sequence (P08575 whole entry): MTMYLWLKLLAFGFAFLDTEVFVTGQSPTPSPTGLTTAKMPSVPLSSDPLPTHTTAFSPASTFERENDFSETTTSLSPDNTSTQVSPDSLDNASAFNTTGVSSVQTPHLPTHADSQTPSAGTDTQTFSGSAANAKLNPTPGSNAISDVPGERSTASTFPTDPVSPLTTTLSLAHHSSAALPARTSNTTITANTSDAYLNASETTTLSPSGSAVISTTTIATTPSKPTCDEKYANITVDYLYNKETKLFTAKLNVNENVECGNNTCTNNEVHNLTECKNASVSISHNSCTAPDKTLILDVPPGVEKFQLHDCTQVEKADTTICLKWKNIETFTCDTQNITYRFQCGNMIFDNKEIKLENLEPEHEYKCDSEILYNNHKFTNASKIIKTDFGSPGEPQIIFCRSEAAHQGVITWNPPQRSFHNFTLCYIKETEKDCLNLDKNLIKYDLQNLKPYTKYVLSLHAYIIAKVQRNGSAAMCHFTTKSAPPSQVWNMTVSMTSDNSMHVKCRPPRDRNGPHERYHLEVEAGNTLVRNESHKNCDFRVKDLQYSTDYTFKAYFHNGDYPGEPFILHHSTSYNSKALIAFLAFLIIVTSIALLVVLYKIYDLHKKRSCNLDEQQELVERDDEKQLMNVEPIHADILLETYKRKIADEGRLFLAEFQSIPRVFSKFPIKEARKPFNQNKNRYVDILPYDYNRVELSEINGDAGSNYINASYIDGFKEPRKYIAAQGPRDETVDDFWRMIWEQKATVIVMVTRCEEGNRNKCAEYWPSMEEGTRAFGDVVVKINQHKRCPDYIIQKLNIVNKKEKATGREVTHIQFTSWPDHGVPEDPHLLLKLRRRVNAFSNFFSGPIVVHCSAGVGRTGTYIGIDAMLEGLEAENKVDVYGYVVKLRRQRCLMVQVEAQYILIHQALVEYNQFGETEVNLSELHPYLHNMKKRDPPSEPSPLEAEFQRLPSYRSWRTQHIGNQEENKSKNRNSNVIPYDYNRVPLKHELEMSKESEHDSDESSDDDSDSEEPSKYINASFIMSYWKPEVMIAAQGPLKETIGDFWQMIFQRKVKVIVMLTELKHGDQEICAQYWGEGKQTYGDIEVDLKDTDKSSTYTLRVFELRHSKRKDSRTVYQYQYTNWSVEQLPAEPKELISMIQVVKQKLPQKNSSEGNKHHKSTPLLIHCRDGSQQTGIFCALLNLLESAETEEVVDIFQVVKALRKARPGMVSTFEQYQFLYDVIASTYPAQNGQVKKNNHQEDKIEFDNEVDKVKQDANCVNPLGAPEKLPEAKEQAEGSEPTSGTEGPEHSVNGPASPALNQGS
The experiment in a line: Inhibition of recombinant CD45 (unknown origin) using pNPP as substrate by spectrophotometric method. The gist of the method:
(§1)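 Recombinant PTP prepared in-house, assayed with pNPP substrate in 50 mM 3,3-dimethylglutarate buffer pH 7.0 containing 1 mM EDTA and 150 mM NaCl at 25 °C, in 96-well format. p-Nitrophenol product was quantified by absorbance at 405 nm. Non-enzymatic pNPP hydrolysis was corrected using a no-enzyme control.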

Assay [2] in a line: Selectivity ratio of IC50 for recombinant CD45 (unknown origin) to IC50 for recombinant Mycobacterium tuberculosis PTPB.
A short description of assay [3]: Selectivity ratio of IC50 for recombinant SHP2 (unknown origin) to IC50 for recombinant Mycobacterium tuberculosis PTPB.
The target in assay [4] is Tyrosine-protein phosphatase non-receptor type 13 (Homo sapiens, UniProt Q12923). In words: Inhibition of recombinant FAP1 (unknown origin) using pNPP as substrate by spectrophotometric method. A digest of the protocol:
as §1

The nature of assay [5]: Selectivity ratio of IC50 for recombinant FAP1 (unknown origin) to IC50 for recombinant Mycobacterium tuberculosis PTPB.

Sequence of Tyrosine-protein phosphatase non-receptor type 13 (Q12923 whole entry): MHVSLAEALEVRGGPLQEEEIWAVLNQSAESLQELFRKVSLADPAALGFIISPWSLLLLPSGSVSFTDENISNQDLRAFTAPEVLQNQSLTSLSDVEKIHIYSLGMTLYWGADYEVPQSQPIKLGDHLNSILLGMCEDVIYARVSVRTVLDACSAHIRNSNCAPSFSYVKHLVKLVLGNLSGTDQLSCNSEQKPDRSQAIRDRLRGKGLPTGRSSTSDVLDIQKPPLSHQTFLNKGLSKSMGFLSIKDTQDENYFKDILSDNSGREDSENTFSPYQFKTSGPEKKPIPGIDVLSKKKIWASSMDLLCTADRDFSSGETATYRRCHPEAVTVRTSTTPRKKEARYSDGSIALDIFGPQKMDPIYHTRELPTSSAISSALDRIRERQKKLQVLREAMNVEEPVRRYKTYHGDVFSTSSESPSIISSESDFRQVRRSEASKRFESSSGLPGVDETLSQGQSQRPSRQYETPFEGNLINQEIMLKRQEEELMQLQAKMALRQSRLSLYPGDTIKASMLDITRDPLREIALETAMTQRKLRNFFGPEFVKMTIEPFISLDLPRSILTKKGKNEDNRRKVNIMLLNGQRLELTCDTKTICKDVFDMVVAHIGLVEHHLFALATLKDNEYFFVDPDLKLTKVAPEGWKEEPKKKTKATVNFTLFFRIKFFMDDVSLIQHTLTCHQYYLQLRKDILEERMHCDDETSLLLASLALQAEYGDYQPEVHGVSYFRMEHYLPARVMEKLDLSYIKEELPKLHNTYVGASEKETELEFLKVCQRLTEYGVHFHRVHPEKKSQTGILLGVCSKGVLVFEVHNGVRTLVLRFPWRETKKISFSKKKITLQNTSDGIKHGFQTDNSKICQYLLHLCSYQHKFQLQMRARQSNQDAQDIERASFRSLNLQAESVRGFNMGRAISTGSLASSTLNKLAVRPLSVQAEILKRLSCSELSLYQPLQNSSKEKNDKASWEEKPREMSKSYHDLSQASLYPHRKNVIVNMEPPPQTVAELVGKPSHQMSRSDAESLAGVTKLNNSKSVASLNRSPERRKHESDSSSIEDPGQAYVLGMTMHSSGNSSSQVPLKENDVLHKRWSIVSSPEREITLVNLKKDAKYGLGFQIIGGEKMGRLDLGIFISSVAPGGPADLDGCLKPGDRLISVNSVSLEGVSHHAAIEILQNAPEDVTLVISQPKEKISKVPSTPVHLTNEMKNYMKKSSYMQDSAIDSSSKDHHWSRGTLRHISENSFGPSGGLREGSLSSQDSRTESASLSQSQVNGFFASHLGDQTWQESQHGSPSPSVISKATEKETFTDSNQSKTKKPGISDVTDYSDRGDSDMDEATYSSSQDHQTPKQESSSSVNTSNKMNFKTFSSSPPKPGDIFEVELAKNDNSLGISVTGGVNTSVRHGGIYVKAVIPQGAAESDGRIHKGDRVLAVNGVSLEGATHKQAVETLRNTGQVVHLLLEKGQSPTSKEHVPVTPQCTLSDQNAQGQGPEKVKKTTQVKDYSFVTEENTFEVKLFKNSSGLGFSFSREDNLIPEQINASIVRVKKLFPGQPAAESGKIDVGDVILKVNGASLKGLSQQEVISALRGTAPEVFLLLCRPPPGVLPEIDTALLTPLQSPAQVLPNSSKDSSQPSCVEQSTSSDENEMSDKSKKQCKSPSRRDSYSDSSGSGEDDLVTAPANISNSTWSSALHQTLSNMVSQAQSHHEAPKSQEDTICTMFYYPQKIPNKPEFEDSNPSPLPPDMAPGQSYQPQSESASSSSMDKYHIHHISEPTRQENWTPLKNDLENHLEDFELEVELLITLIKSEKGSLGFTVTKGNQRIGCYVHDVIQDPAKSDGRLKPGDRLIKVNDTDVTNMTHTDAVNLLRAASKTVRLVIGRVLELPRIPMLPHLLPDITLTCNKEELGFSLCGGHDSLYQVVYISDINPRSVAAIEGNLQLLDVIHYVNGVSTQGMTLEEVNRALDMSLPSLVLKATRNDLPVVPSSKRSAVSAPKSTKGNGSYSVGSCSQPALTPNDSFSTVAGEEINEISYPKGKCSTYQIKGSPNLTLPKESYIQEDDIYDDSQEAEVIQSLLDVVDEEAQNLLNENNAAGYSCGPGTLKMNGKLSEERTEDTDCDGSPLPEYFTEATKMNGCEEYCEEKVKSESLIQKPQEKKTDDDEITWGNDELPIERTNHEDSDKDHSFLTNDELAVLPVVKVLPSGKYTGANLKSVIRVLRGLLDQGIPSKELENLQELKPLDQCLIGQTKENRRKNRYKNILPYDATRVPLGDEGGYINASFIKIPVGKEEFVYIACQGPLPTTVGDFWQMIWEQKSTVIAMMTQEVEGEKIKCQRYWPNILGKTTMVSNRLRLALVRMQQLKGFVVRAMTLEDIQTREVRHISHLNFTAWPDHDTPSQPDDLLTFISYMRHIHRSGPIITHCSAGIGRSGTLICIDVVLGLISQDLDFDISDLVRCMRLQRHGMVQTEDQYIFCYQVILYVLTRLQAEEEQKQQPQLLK

Regarding `Cc1ccc(S(=O)(=O)NNC(=O)COc2ccc3cc(C(O)(C(F)(F)F)C(F)(F)F)c(O)cc3c2)cc1`, the IC50 was found to be 16.1 µM in assay [1] and 14.9 µM in assay [4]. The Ratio IC50 in assay [2], in assay [3] and in assay [5] was above 7 in each case.
